This passage reports phage lysis inhibition and IC50 results from PubChem BioAssay AID624056 (Southern Research Specialized Biocontainment Screening …, 2012).

A short description of test [1]: capsule biogenesis inhibitors via T7 lysis, dose response, EV36 K1 hybrid, OD600, round 7 (AID 624056). As to conditions: E. coli EV36 T7 phage lysis inhibition, OD600; at 5 µM (top of the series). The essentials:
(§1)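 System: E. coli EV36 K1:K-12 hybrid; Reagent: T7 bacteriophage; Compound dosing: two-fold dilution series, 1% DMSO; Schedule: 1.5 h compound at 37 °C, 3 h after phage; Technique: absorbance at 600 nm before and 3 h after phage addition.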

Test [2] has as its system E. coli EV36 T7 phage lysis inhibition, OD600. Described as above. The essentials: as §1

“And” between values parts separate entries of the source, which are not always exact repeats. Equal values may be shown once. The source made the active and inactive calls.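 The calls were made as follows: active = compounds specific to the target that block phage lysis by more than 30% when retested across doses; inactive = the rest, not confirmed on retesting.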

As for `O=C(Nc1cc(-c2ccc(OCCCC(F)(F)F)cc2)sc1C(=O)O)c1cc(Br)c(Br)o1`, the phage lysis inhibition in test [1] is -21.6% (inactive) and -21.4% (inactive).

Consider `O=C(NC1CCNCC1)c1ccc2ncsc2c1`, for which the phage lysis inhibition in test [1] was 121% (inactive).

By IC50 is commonly meant the concentration at which inhibition is half-maximal. In the case of `O=C(O)c1sc(-c2ccc(OCCCC(F)(F)F)cc2)cc1NC(=O)c1c(F)cc(F)cc1F`, the half-maximal inhibitory concentration (IC50) in test [2] was < 650 nM.

For `O=C(O)c1sc(-c2ccc(OCCCC(F)(F)F)cc2)cc1NC(=O)c1c(F)cccc1F`, the concentration for half-maximal inhibition (IC50) in test [2] is 90 nM.

Take `O=C(Nc1cc(-c2ccc(OC(F)(F)F)cc2)sc1C(=O)O)c1cc2ccccc2o1`: the phage lysis inhibition in test [1] was 2.17% (inactive).

As to `O=C(O)c1sc(-c2ccc(OC(F)(F)F)cc2)cc1NC(=O)c1c(F)cccc1F`, the IC50 in test [2] was 1360 nM.

With `O=C(Nc1cc(-c2ccc(OCCC(F)(F)F)cc2)sc1C(=O)O)c1ccc(Br)o1`, the 50% inhibitory concentration (IC50) in test [2] was 320 nM.

Consider `CCCCOc1ccc(-c2cc(NC(=O)c3c(F)cc(F)cc3F)c(C(=O)O)s2)cc1`, for which the IC50 in test [2] is 330 nM.

Take `CCOc1ccc(-c2cc(NC(=O)c3c(F)cccc3F)c(C(=O)O)s2)cc1`: in test [2], the IC50 is 410 nM.

`CC(C)(C)c1ccc(-c2cc(NC(=O)c3ccc(Br)s3)c(C(=O)O)s2)cc1`: in test [1], the phage lysis inhibition is -11.6% (inactive).

For `O=C(O)c1sc(-c2ccc(OCC(F)(F)F)cc2)cc1NC(=O)c1c(F)cc(F)cc1F`, the IC50 in test [2] was 1880 nM.

`CCCc1ccc(-c2cc(NC(=O)c3c(F)cccc3F)c(C(=O)O)s2)cc1`: in test [2], the IC50 is 560 nM.

For `O=C(O)c1sc(-c2ccc(OCCC(F)(F)F)cc2)cc1NC(=O)c1c(F)cc(F)cc1F`, the IC50 in test [2] is 440 nM.

Consider `O=C(Nc1cc(-c2ccc(OCC(F)(F)F)cc2)sc1C(=O)O)c1ccc(Br)o1`, for which the half-maximal inhibitory concentration (IC50) in test [2] is 330 nM.

On to `CCCCOc1ccc(-c2cc(NC(=O)c3cc(Br)c(Br)o3)c(C(=O)O)s2)cc1`, for which, in test [2], the IC50 is 960 nM.

Turning to `O=C(NCc1ccncc1)c1ccc2ncsc2c1`, the phage lysis inhibition in test [1] is 123% (inactive).

Take `CCCCOc1ccc(-c2cc(NC(=O)c3c(F)cccc3F)c(C(=O)O)s2)cc1`: the half-inhibitory concentration (IC50) in test [2] is 290 nM.

In the case of `O=C(O)c1sc(-c2ccc(OCC(F)(F)F)cc2)cc1NC(=O)c1c(F)cccc1F`, the IC50 in test [2] was 350 nM.

In the case of `O=C(Nc1ccncc1)c1ccc2ncsc2c1`, the phage lysis inhibition in test [1] is 126% (inactive). The IC50 in test [2] was 660 nM.

Take `CCOc1ccc(-c2cc(NC(=O)c3c(F)cccc3C(F)(F)F)c(C(=O)O)s2)cc1`: the IC50 in test [2] was 2650 nM.

Regarding `[N-]=[N+]=NCCOc1ccc(-c2cc(NC(=O)c3c(F)cccc3F)c(C(=O)O)s2)cc1`, in test [2], the half-maximal inhibitory concentration (IC50) is 310 nM.

For `CCCCOc1ccc(-c2cc(NC(=O)c3ccc(Br)o3)c(C(=O)O)s2)cc1`, the concentration for half-maximal inhibition (IC50) in test [2] was 320 nM.

`CCCc1ccc(-c2cc(NC(=O)c3cc(Br)c(Br)o3)c(C(=O)O)s2)cc1`: the concentration for half-maximal inhibition (IC50) in test [2] is 2350 nM.

`O=C(Nc1cc(-c2ccc(OC(F)(F)F)cc2)sc1C(=O)O)c1ccc(Br)o1`: the IC50 in test [2] was 1170 nM.

Turning to `CCOc1ccc(-c2cc(NC(=O)c3c(F)cc(F)cc3F)c(C(=O)O)s2)cc1`, the IC50 in test [2] was 1830 nM.

In the case of `O=C(O)c1sc(-c2ccc(OCCC(F)(F)F)cc2)cc1NC(=O)c1c(F)cccc1F`, in test [2], the IC50 was 50 nM.

Consider `O=C(NCCc1ccncc1)c1ccc2ncsc2c1`, for which the phage lysis inhibition in test [1] is 124% (inactive).

`O=C(Nc1cc(-c2ccc(OC(F)(F)F)cc2)sc1C(=O)O)c1cccc(F)c1`: in test [1], the phage lysis inhibition is 75.5% (inactive).

Regarding `CCCOc1ccc(-c2cc(NC(=O)c3c(F)cc(F)cc3F)c(C(=O)O)s2)cc1`, the half-inhibitory concentration (IC50) in test [2] was 530 nM.

As to `CCCc1ccc(-c2cc(NC(=O)c3c(F)cc(F)cc3F)c(C(=O)O)s2)cc1`, in test [2], the concentration for half-maximal inhibition (IC50) is 1520 nM.

For `CCCc1ccc(-c2cc(NC(=O)c3ccc(Br)o3)c(C(=O)O)s2)cc1`, the IC50 in test [2] is 340 nM.

Regarding `O=C(Nc1cc(-c2ccc(OCCCC(F)(F)F)cc2)sc1C(=O)O)c1ccc(Br)o1`, the IC50 in test [2] is 480 nM.
